What was measured:
[1] = species: Rattus norvegicus; experiment: Metabolic stability expressed as the remaining ratio of compound in rat microsomes after incubation in a shaking water bath for 1 hour; format: functional
Outline: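 Compound incubated with rat microsomes for 60 min at 37 °C in a shaking water bath. Stability is reported as the remaining ratio, the percentage of parent compound left.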

[2] = Effective bladder capacity increasing effect of compound (0.3 mg/kg i.v.) expressed as the ratio of increase in effective bladder capacity compared to saline treated animals in vivo; format: functional, Cavia porcellus; details: in the assay text read “compared with the predrug values” for “compared to saline treated animals”
Outline: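 Spinalized guinea pigs given test agent iv at 0.3 mg/kg. Effective bladder capacity was the volume of saline injected into the bladder. The result is the ratio of the increase in effective bladder capacity relative to each animal's predrug value.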

[3] = biological target: Substance-P receptor (Cavia porcellus) (UniProt P30547); experiment: Antagonist activity against tachykinin receptor 1 activity in guinea pig ileum in vitro; format: functional, tissue-based
Outline: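 Isolated guinea pig ileum preparation; NK1 antagonism expressed as a K_B value.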

Sequence of Substance-P receptor (Cavia porcellus) (P30547 whole entry): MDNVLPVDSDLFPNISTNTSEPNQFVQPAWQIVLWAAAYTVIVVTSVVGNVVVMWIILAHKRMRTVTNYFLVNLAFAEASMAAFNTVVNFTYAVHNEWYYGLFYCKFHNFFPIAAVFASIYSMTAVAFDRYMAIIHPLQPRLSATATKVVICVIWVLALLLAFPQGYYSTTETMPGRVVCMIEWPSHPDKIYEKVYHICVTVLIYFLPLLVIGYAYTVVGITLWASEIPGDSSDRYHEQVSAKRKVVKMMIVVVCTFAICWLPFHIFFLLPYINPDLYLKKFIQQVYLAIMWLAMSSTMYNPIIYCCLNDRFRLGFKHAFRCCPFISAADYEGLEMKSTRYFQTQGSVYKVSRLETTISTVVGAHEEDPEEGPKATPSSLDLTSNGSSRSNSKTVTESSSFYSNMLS

Kb [3] [nM] | Compound | Remaining ratio [1] [%] | Effect [2] [%]
– | Cc1ccccc1-c1nc(N2CCC(N3CCCC3)CC2)cc2c1C(=O)N(Cc1cc(C(F)(F)F)cc(C(F)(F)F)c1)CCCO2 | 100 | 3.97
25.7 | FC(F)(F)c1cc(COc2cccnc2-c2ccccc2)cc(C(F)(F)F)c1 | 9 | –
0.207 | O=C1c2c(-c3ccccc3Cl)cc(N3CCC(N4CCCC4)CC3)nc2OCCCN1Cc1cc(C(F)(F)F)cc(C(F)(F)F)c1 | 89 | –
129 | CN(Cc1cc(C(F)(F)F)cc(C(F)(F)F)c1)C(=O)c1ccc(N2CCOCC2)nc1-c1ccccc1 | 100 | –
69.2 | O=C1c2c(ccnc2-c2ccccc2)OCCCN1Cc1cc(C(F)(F)F)cc(C(F)(F)F)c1 | 100 | –
0.224 | O=C1c2c(-c3ccccc3)cc(N3CCC(N4CCCC4)CC3)nc2OCCCN1Cc1cc(C(F)(F)F)cc(C(F)(F)F)c1 | 86 | –
26.3 | COc1cc(N2CCOCC2)nc(-c2ccccc2)c1C(=O)N(C)Cc1cc(C(F)(F)F)cc(C(F)(F)F)c1 | 100 | –
0.382 | O=C1c2c(-c3ccccc3F)cc(N3CCC(N4CCCC4)CC3)nc2OCCCN1Cc1cc(C(F)(F)F)cc(C(F)(F)F)c1 | 100 | –
13.2 | O=C1c2c(-c3ccccc3)cc(N3CCCCC3)nc2OCCCN1Cc1cc(C(F)(F)F)cc(C(F)(F)F)c1 | 70 | –
2.57 | O=C1c2c(-c3ccccc3)cc(N3CCOCC3)nc2OCCCN1Cc1cc(C(F)(F)F)cc(C(F)(F)F)c1 | 100 | –
1.16 | CN1CCN(c2cc(-c3ccccc3)c3c(n2)OCCCN(Cc2cc(C(F)(F)F)cc(C(F)(F)F)c2)C3=O)CC1 | 100 | –
– | Cc1ccc(-c2c3n(c(=O)c4ncccc24)CC[C@@H](C)CN(Cc2cc(C(F)(F)F)cc(C(F)(F)F)c2)C3=O)cc1 | – | 12
151 | CN(Cc1cc(C(F)(F)F)cc(C(F)(F)F)c1)C(=O)c1cccnc1-c1ccccc1 | 70 | –
13.8 | O=C1c2c(-c3ccccc3)cc(N3CCCC3)nc2OCCCN1Cc1cc(C(F)(F)F)cc(C(F)(F)F)c1 | 71 | –
2.34 | O=C1c2c(-c3ccccc3)cc(N3CCC(N4CCCCC4)CC3)nc2OCCCN1Cc1cc(C(F)(F)F)cc(C(F)(F)F)c1 | 100 | –
2.63 | O=C1c2c(cc(N3CCOCC3)nc2-c2ccccc2)OCCCN1Cc1cc(C(F)(F)F)cc(C(F)(F)F)c1 | 100 | –
0.21 | Cc1ccccc1-c1cc(N2CCC(N3CCCC3)CC2)nc2c1C(=O)N(Cc1cc(C(F)(F)F)cc(C(F)(F)F)c1)CCCO2 | 100 | 24.2

From ChEMBL document CHEMBL1142019, “Design and synthesis of novel 9-substituted-7-aryl-3,4,5,6-tetrahydro-2H-pyrido[4,3-b]- and [2,3-b]-1,5-oxazocin-6-ones as NK(1) antagonists” (2005)
